Compound activity: PubChem, several laboratories
This is a sample that favours compounds with a hit; in the whole collection about 5.1% have one here.
STAT1 inh: reduces IFN-gamma driven STAT1 reporter signal; NIH 3T3 STAT1-luciferase reporter, luminescence; inhibition, % at 5.5 µM; 200,000 tested, 0.35% active;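 active = inhibition above a set limit, the mean inhibition across all tested compounds plus 3 SD, cut at about 34% in these data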;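 also: 0% = IFN-gamma with DMSO and 100% = IFN-gamma with 300 µM nifuroxazide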
APP 5'UTR act: activates APP 5'UTR luciferase reporter; 190,000 tested, 1% active; activation, % at 2 µM; SH-SY5Y APP 5'UTR luciferase reporter, luminescence; zero percent = DMSO vehicle wells;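 active = activation above a set limit, based on mean plus 3 SD of controls, cut at about 140% in these data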
STAT3 activator: increases IL-6 driven STAT3 reporter signal | activation (% of control), % at 5.6 µM | AID 871 | 190,000 tested, 0.91% active | U3A cells, IL-6 STAT3-luciferase reporter, luminescence; 100% = signal with IL-6 EC80 alone;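 active = activation above the screen-wide mean of compound activation plus 3 SD, cut at about 130% in these data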;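 also: 0% = background luminescence of wells with medium and substrate only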
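System – human U3A cells carrying STAT3-luciferase construct · Probe or stimulus – Interleukin-6, 33 ng/mL · Schedule – compound 1 h, then IL-6 6 h at 37 °C · Signal – luminescence from STAT3-driven luciferase reporter · Evaluation – percent of IL-6-only median luminescence · Benchmarks – IL-6-only high control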
STAT1 activator: increases IFN-gamma driven STAT1 reporter signal; AID 932; NIH 3T3 STAT1-luciferase reporter, luminescence; 100% = IFN-gamma alone, no compound; 200,000 tested, 2.6% active; activation (% of control), % at 5.5 µM;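 active = activation above the screen-wide mean activation plus 3 SD, cut at about 130% in these data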;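 also: raw ratio to IFN-gamma control signal so 100% means no change and 0% no light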
STAT3 blocker: reduces IL-6 driven STAT3 reporter signal; U3A cells, IL-6 STAT3-luciferase reporter, luminescence; host cell line lacks STAT1; inhibition, % at 5.5 µM; 190,000 tested, 0.89% active; AID 862;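 active = inhibition above the mean inhibition across all screened compounds plus 3 SD, cut at about 44% in these data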;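 also: 0% = DMSO only wells and 100% = 100 µM nifuroxazide control wells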
NF-kB expr up: NF-kB expression increase, human neuronal cells; fold change at 12.5 µM; 190,000 tested, 1.6% active; NF-kB reporter expression; hits give high values; in the data active = fold change above about 3.3
Starred values were filed as active, the others as inactive; . = no result given.

SMILES	STAT1 inh	APP 5'UTR act	STAT3 activator	STAT1 activator	STAT3 blocker	NF-kB expr up
Cc1ccc(S(=O)(=O)Nc2cc(C(C)C)c(O)cc2C)cc1	0	19	100	100	3	0.89
Clc1ccc(-n2nnc(-c3nccs3)n2)cc1Cl	4	199*	.	98	.	4.8*
COc1ccc(C(C(=O)NC(C)(C)C)N(C(=O)CNC(=O)c2cccs2)c2ccc(C)cc2)cc1OC (centres undefined)	8	14	99	93	7	1
CCOC(=O)N1CCN(C(=S)NC(=O)c2ccc(Br)cc2)CC1	3	28	118	96	-14	0.96
NS(=O)(=O)c1ccc(N/N=C/c2ccc3c(c2)OCO3)c([N+](=O)[O-])c1	-17	9	100	115	8	1.3
COC(=O)c1ccc(N=NN2CCCCCC2)cc1	-41	106	79	137*	28	4.1*
C1CCN=C(Nc2nc3c(s2)CCCC3)CC1	-34	30	100	131*	4	1.8
Cc1cccc(NC(=O)c2sc(C)nc2C)c1	-7	33	101	106	2	1.8
COC(=O)c1cn(C(=O)c2ccc(C)c(C)c2)c2ccccc12	-12	-9	102	111	2	1.2
CN=c1scc(-c2ccco2)n1/N=C/c1ccc(O)c(O)c1	0	9	111	100	1	3.8*
CCS(=O)(=O)N1Cc2ccccc2CC1C(=O)Nc1nc2ccccc2[nH]1 (centres undefined)	-20	182*	114	118	-10	0.86
O=C(c1ccncc1)c1ccc(NC(=O)c2cccs2)cc1	8	15	85	91	20	1.8
CCc1cc(C(=O)OC)c(NC(=O)CC2SC(N)=NC2=O)s1 (centres undefined)	-3	12	98	102	5	1.5
CC(C)(C)C(=O)Nc1ccc(S(=O)(=O)Nc2ccccn2)cc1	-3	-25	100	103	5	1.1
COc1cc(NC(=O)c2cc(CC(C)C)on2)c(OC)cc1Cl	-4	-12	136*	105	-43	0.99
c1ccc(-c2ccc(-c3nc(-c4ccccn4)no3)cc2)cc1	92*	-46	10	18	109*	0.3
O=c1c(-c2nc3ccccc3s2)cccn1Cc1ccc(Cl)c(Cl)c1	1	11	100	99	6	3.5*
COCC(C)NC(=O)c1cc(-c2cccc(OC)c2)on1 (centres undefined)	-37	23	89	134*	16	1.5
COc1cc(OC)cc(C(=O)N=c2sc3ccccc3n2C)c1	-43	146*	110	139*	-10	1.2
CCOC(=O)c1cnn2c(C)cc(-c3ccc(F)cc3)nc12	-50	82	102	146*	3	3
Cc1cccc(N/C=C/C(=O)c2cccs2)c1C	-31	212*	77	128	26	4.1*
c1coc(-c2nc3nc4ccccc4nc3n2-c2ccc3c(c2)OCCO3)c1	1	-4	94	99	14	1.1
Cc1ccc2oc(-c3ccco3)nc2c1	-42	54	90	138*	12	1.3
CCOC(=O)C/C(C)=N/NC(=O)Nc1ccccc1	-34	25	111	131*	-3	1.1
CNc1nc(-c2ccccn2)nnc1-c1ccccc1	-2	-11	102	102	3	13*
SMILES	STAT1 inh	APP 5'UTR act	STAT3 activator	STAT1 activator	STAT3 blocker	NF-kB expr up
Nc1cccc(-c2cn3cc(C(F)(F)F)cc(Cl)c3n2)c1	-33	.	108	130*	-4	6.8*
CCCCCn1nc(C)c(/C=N/NC(=O)c2ccoc2C)c1C	-20	59	101	119	0	1.2
COCc1nnc(NC(=O)c2sc3ccccc3c2Cl)s1	-1	11	95	101	9	1.7
COC(=O)c1[nH]c2ccc(F)cc2c1NS(=O)(=O)c1ccc(OC)cc1	16	-89	128	85	-27	1.4
COc1ccc(-c2coc3cc(OC)cc(OC)c3c2=O)cc1	-32	27	.	128	.	1.8
Cc1cc2nc(-c3ccc(SCc4ccccn4)nc3)[nH]c2cc1C	-35	49	85	135*	22	2
CC(=O)c1cccc(NC(=O)CCOc2ccccc2)c1	-4	9	109	104	-5	2.1
CC1=NN(c2ccc(F)cc2)C(=O)C1C(c1cccc(O)c1)c1c(C)[nH]n(-c2ccc(F)cc2)c1=O (centres undefined)	3	-12	153*	98	-56	1.1
CC(C)CC1c2[nH]c3ccccc3c2CCN1C(=O)c1cnccn1 (centres undefined)	-52	90	171*	146*	-61	3
COc1ccc(OC)c(S(=O)(=O)NCc2cn3c(C)csc3n2)c1	-4	12	103	104	1	1.1
N#Cc1ccc(-c2nnnn2-c2ccc3c(c2)OCO3)cc1	-5	21	102	104	1	1.3
O=C(CSc1nccn1-c1ncc(C(F)(F)F)cc1Cl)c1ccc(Br)cc1	-37	31	162*	130*	-55	0.61
COC(=O)c1ccc(N=NN2CCOCC2)cc1	-31	81	97	128	4	3
N#C/C(=C/c1ccc(N2CCCCCC2)o1)c1ccc(Cl)cc1	9	6	90	92	15	3.4*
Cc1ccc(OCCOc2cccc(Br)c2)c([N+](=O)[O-])n1	-35	54	104	132*	-4	2.5
Cc1cc(C)c(S(=O)(=O)c2ccccc2C)c(SCC(C)C)n1	-3	-7	103	103	0	1
CC(=O)NC1=NN(C(C)=O)C(c2ccccc2)S1 (centres undefined)	-11	15	107	109	-3	1.1
Cc1ccc(S(=O)(=O)N2CCN(C(=O)c3cc4c(C)nn(-c5ccccc5)c4s3)CC2)cc1	4	.	101	99	-1	0.73
Cc1cc(C)n2nc(SCc3nnc(SCc4ccccc4)s3)nc2n1	16	-11	108	86	-5	0.85
COc1ccc(C(=O)N(c2ccccn2)C2CCCCC2)c(OC)c1	6	-1	98	93	4	1
CCn1c(-c2c(Cl)c(C)nn2C)n[nH]c1=S	8	15	104	93	1	1.6
CCC(=O)N1N=C(c2ccc(NS(C)(=O)=O)cc2)CC1c1ccc(N(C)C)cc1 (centres undefined)	-34	24	111	129*	-6	2
CCOC(=O)C(=CNc1cc(C)nn1C(C)(C)C)C(=O)OCC	15	.	105	86	0	0.86
CC1CCN(C(=O)C2CC(c3ccc(F)cc3)=NO2)CC1 (centres undefined)	-32	15	88	129*	16	1.6
Cc1cc(NC(=O)COC(=O)c2cccc(O)c2)no1	0	-1	105	98	-1	0.98
